Converted amounts (≈) assume the structure as drawn.
Experiments:
[1] = Lipophilicity, log D of the compound at pH 7.4; conditions: buffer
[2] = target: T1, 6-phosphofructo-2-kinase/fructose-2,6-bisphosphatase 3 (Homo sapiens, UniProt Q16875); assay: Inhibition of PFKFB3 in human A549 cells assessed as decrease in lactate secretion after 4 hrs; type: cell-based
How it was run: (§1)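 A549 cells; fructose-1,6-bisphosphate or lactate production measured.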

[3] = target: T1, 6-phosphofructo-2-kinase/fructose-2,6-bisphosphatase 3; assay: Inhibition of recombinant human PFKFB3 using fructose 6 phosphate as substrate assessed as ADP generation after 1 hr by ADP Glo assay
[4] = target: T1, 6-phosphofructo-2-kinase/fructose-2,6-bisphosphatase 3; assay: Inhibition of PFKFB3 in human A549 cells assessed as reduction of fructose-1,6-bisphosphate formation after 4 hrs by MS/MS analysis; type: cell-based; how it was run: as §1
[5] = system: A549; assay: Cytotoxicity against human A549 cells assessed as cell viability after 4 hrs; type: cell-based; conditions: a549, 4 h
[6] = target: 6-phosphofructo-2-kinase/fructose-2,6-bisphosphatase 2 (Homo sapiens, UniProt O60825); assay: Inhibition of recombinant human PFKFB2 using fructose 6 phosphate as substrate assessed as ADP generation after 1 hr by ADP Glo assay
[7] = target: 6-phosphofructo-2-kinase/fructose-2,6-bisphosphatase 1 (Homo sapiens, UniProt P16118); assay: Inhibition of recombinant human PFKFB1 using fructose 6 phosphate as substrate assessed as ADP generation after 1 hr by ADP Glo assay
[8] = Half life in CD1 mouse at 2.5 uM/kg, iv; type: ADME, organism-based; conditions: in vivo
How it was run: (§2)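 CD1 mice dosed po and iv at 2.5 µMol/kg.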

[9] = AUC in nude mouse at 124 umol/kg; type: ADME, organism-based; conditions: plasma
[10] = Half life in human hepatocytes; type: ADME, cell-based, Hepatocyte
[11] = Fraction unbound in human plasma; type: ADME, cell-free
[12] = Half life in Wistar rat at 2.5 uM/kg, iv; type: ADME, organism-based; conditions: in vivo
How it was run: (§3)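 Male Wistar Han rats, 10-12 weeks old (n=2), given 3.1 µMol/kg po and 2.5 µMol/kg iv in 5% DMSO / 95% Captisol (30% in water).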

[13] = Cmax in nude mouse at 124 umol/kg; type: ADME, organism-based; parameters: dose 124 umol/kg; conditions: in vivo
[14] = Fraction unbound in rat plasma; type: ADME, cell-free
[15] = organism: Homo sapiens; assay: Selectivity ratio of IC50 for recombinant human PFKFB2 to IC50 for recombinant human PFKFB3
How it was run: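 Ratio of the PFKFB2 enzyme IC50 to the PFKFB3 enzyme IC50. Each IC50 is the mean of at least two independent measurements, reported in micromolar, with SEM ±0.2 log units.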

[16] = Efflux ratio of apparent intrinsic permeability in human Caco2 cells; type: ADME, cell-based; conditions: Caco-2
[17] = Half life in mouse hepatocytes; type: ADME, cell-based, Hepatocyte
[18] = Aqueous solubility of the compound at pH 7.4; type: physicochemical; conditions: buffer
[19] = Apparent intrinsic permeability in human Caco2 cells at pH 6.5; type: ADME, cell-based; conditions: Caco-2, pH 6.5
[20] = Volume of distribution at steady state in Wistar rat at 3.1 uM/kg, po and 2.5 uM/kg, iv; type: ADME, organism-based; conditions: in vivo, read-out: Vdss; how it was run: as §3
[21] = Clearance in CD1 mouse at 2.5 uM/kg, po and iv; type: ADME, organism-based; conditions: in vivo; how it was run: as §2
[22] = Volume of distribution at steady state in CD1 mouse at 2.5 uM/kg, po and iv; type: ADME, organism-based; conditions: in vivo, read-out: Vdss; how it was run: as §2
[23] = Fraction unbound in mouse plasma; type: ADME, cell-free
[24] = Oral bioavailability in CD1 mouse at 2.5 uM/kg; type: ADME, organism-based; conditions: in vivo; how it was run: as §2
[25] = Half life in rat hepatocytes; type: ADME, cell-based, Hepatocyte
[26] = Clearance in Wistar rat at 3.1 uM/kg, po and […] uM/kg, iv; type: ADME, organism-based; conditions: in vivo

6-phosphofructo-2-kinase/fructose-2,6-bisphosphatase 1, sequence (P16118 whole entry): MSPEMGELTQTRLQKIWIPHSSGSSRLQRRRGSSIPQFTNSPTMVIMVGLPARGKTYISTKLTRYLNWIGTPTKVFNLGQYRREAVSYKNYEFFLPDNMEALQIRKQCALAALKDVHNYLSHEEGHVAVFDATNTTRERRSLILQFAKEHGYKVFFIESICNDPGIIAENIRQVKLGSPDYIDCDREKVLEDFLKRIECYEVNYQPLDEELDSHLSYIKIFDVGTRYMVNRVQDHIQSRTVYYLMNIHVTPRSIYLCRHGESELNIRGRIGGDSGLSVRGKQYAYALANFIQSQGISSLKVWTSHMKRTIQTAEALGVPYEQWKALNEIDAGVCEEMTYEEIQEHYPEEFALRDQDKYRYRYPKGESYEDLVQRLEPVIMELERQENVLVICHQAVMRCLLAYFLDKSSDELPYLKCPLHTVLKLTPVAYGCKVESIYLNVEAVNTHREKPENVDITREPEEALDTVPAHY
T1 sequence (Q16875 whole entry): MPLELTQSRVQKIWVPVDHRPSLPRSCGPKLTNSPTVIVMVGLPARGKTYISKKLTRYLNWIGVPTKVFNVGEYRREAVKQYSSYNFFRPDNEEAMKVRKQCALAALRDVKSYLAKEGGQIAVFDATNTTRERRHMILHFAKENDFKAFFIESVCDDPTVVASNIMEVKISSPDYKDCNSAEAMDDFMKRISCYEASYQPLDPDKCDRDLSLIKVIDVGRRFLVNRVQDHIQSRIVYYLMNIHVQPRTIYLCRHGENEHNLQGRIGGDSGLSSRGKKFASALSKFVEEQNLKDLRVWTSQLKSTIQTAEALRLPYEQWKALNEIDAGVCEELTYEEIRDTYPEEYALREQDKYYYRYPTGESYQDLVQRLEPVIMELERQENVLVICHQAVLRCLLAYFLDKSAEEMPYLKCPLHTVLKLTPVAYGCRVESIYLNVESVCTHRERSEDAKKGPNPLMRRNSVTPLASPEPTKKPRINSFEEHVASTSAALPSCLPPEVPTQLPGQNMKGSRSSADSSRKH
6-phosphofructo-2-kinase/fructose-2,6-bisphosphatase 2, sequence (O60825 whole entry): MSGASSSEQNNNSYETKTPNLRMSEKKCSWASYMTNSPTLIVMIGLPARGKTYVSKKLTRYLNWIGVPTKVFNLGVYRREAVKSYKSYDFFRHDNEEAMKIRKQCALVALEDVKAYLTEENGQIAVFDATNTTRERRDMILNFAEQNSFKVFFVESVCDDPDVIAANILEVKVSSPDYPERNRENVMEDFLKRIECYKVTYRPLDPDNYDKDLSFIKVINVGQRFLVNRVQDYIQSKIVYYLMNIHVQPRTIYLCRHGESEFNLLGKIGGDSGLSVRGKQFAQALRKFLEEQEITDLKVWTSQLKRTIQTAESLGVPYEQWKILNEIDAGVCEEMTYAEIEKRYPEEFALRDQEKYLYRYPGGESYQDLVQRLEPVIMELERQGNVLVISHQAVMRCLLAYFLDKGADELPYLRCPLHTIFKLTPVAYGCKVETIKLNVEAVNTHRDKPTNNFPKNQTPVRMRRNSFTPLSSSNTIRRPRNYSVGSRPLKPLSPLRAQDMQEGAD

| Compound | logD [1] | IC50 [2] | IC50 [3] | IC50 [4] | IC50 [6] | IC50 [7] | also measured |
| --- | --- | --- | --- | --- | --- | --- | --- |
| CCn1cc(C#N)c2cc(Oc3ccc(NC(=O)CN)cc3)ccc21 | 2.5 | > 30 µM | 0.562 µM |  | 22.8 µM | 18.4 µM |  |
| CCn1cc(C#N)c2cc(Oc3ccc(NC(=O)[C@@H]4CCN4)cc3)ccc21 |  | 19.6 µM | 0.086 µM |  |  | 3.74 µM |  |
| CC(C)Cn1cc(C#N)c2cc(Cc3ccc(NC(=O)[C@@H]4CCCN4)cc3)ccc21 | 3.9 | > 30 µM | 0.199 µM | > 30 µM | 1.45 µM | 5.92 µM |  |
| CN1Cc2cc(-n3cc(C#N)c4cc(Oc5ccc(NC(=O)[C@@H]6CCCN6)cc5)ccc43)ccc2C1=O | 3 | 2.18 µM | 0.008 µM | 0.14 µM | 0.108 µM | 0.701 µM | Activity [5]: Non-toxic |
| Cc1noc(C)c1Cn1nc(C#N)c2cc(Oc3ccc(NC(=O)[C@@H]4CCCN4)cc3)ccc21 |  |  | 0.003 µM | 0.067 µM | 0.025 µM | 0.191 µM |  |
| CC(C)Cn1cc(C#N)c2cc(S(=O)(=O)c3ccc(NC(=O)[C@@H]4CCCN4)cc3)ccc21 | 2.9 | 24.7 µM | 37.7 µM | > 30 µM | > 100 µM | 0.321 µM |  |
| CC(C)Cn1cc(C#N)c2cc(N(C)c3ccc(NC(=O)[C@@H]4CCCN4)cc3)ccc21 | 3.8 | 13.7 µM | 0.075 µM | > 30 µM | 0.141 µM | 5 µM | Activity [5]: Toxic |
| N#Cc1cn(Cc2ccccc2)c2ccc(Oc3ccc(NC(=O)[C@@H]4CCCN4)cc3)cc12 | 3.9 | 6.95 µM | 0.02 µM |  | 0.188 µM | 1.83 µM | Activity [5]: Toxic |
| CCn1cc(C#N)c2cc(Oc3ccc(NC(=O)[C@@H]4CCC(=O)N4)cc3)ccc21 |  | > 30 µM | 0.531 µM |  | 23.7 µM | > 100 µM |  |
| CCn1cc(C#N)c2cc(Oc3ccc(NC(=O)[C@@H]4CCCN4)cc3)ccc21 | 2.9 | 12 µM | 0.112 µM | 3.05 µM | 1.82 µM | 22.1 µM | Activity [5]: Non-toxic |
| Cn1cc(-c2c[nH]c3ccc(Oc4ccc(NC(=O)[C@@H]5CCCN5)cc4)cc23)cn1 | 2.3 | > 30 µM | 0.114 µM | > 30 µM | 3.57 µM | 27.4 µM |  |
| CC(C)Cn1nc(C#N)c2cc(Oc3ccc(NC(=O)[C@@H]4CCCN4)cc3)ccc21 | 3.6 | 15.4 µM | 0.004 µM | 0.297 µM | 0.015 µM | 0.294 µM | Ratio IC50 [15]: 4; Activity [5]: Toxic |
| CC(C)Cn1cc(C#N)c2cc(Sc3ccc(NC(=O)[C@@H]4CCCN4)cc3)ccc21 | > 4.3 | 14 µM | 0.111 µM |  | 0.19 µM | 1.66 µM | Activity [5]: Toxic |
| N#Cc1c[nH]c2ccc(Oc3ccc(NC(=O)CN)cc3)cc12 | 2.1 |  | 2.01 µM |  | 63.2 µM | 37.6 µM |  |
| N#Cc1c(N)[nH]c2ccc(Oc3ccc(NC(=O)[C@H](N)CO)cc3)cc12 | 1.6 |  | > 100 µM |  | > 100 µM | 61.5 µM |  |
| CCn1cc(C#N)c2cc(Oc3ccc(NC(=O)[C@@H]4CCCCN4)cc3)ccc21 | 2.7 | > 30 µM | 2.2 µM |  | 22 µM | 86.3 µM |  |

More lines, main results first:

| logD [1] | IC50 [2] | IC50 [3] | IC50 [4] | IC50 [6] | IC50 [7] | Compound | also measured |
| --- | --- | --- | --- | --- | --- | --- | --- |
| 2.9 | 12.6 µM | 0.104 µM | > 30 µM | 1.48 µM | 2.66 µM | N#Cc1c(N)n(Cc2ccccc2)c2ccc(Oc3ccc(NC(=O)CN)cc3)cc12 | Activity [5]: Toxic |
|  | > 30 µM | 9.83 µM |  | 76.1 µM | 62.9 µM | CCn1cc(C#N)c2cc(Oc3ccc(NC(=O)CN(C)C)cc3)ccc21 |  |
| 2.7 | > 30 µM | 1.57 µM |  | 6.15 µM | 36.6 µM | CC(C)Cn1cc(C#N)c2cc(Nc3ccc(NC(=O)[C@@H]4CCCN4)cc3)ccc21 |  |
| 1.9 | > 30 µM | 0.575 µM | > 30 µM | 26.9 µM | 51.1 µM | N#Cc1c(N)[nH]c2ccc(Oc3ccc(NC(=O)[C@@H](N)CO)cc3)cc12 |  |
| 1.9 | 9.71 µM | 0.021 µM | 0.979 µM | 0.818 µM | 2.35 µM | Cn1cc(-c2cn(C)c3ccc(Oc4ccc(NC(=O)[C@@H]5CCCN5)cc4)cc23)cn1 | Activity [5]: Non-toxic |
| 3.5 | 5.77 µM | 0.023 µM | 0.343 µM | 0.384 µM | 2.06 µM | CC(C)Cn1cc(C#N)c2cc(Oc3ccc(NC(=O)[C@@H]4CCCN4)cc3)ccc21 | half-life at […] [8]: 84 min; AUC [9]: 259 µM·h; half-life [10]: 28 min; fraction unbound [11]: 0.0033; half-life at […] [12]: 204 min; Cmax [13]: 35 µM; fraction unbound [14]: < 0.0003; Ratio IC50 [15]: 17; efflux ratio [16]: 4.6; half-life [17]: 21 min; solubility [18]: 48 µM (≈ 19.3 µg/mL); Papp [19]: 13.4 ×10⁻⁶ cm/s; Activity [5]: Toxic; Vd [20]: 0.4 L/kg; clearance at […] [21]: 38 mL/min/kg; Vd at […] [22]: 3.3 L/kg; fraction unbound [23]: 0.0164; bioavailability at […] [24]: 42%; half-life [25]: 21 min; clearance [26]: 2 mL/min/kg |
| 1.4 | > 30 µM | 0.111 µM | 14 µM | 2.35 µM | 16.9 µM | CNC(=O)Cn1cc(C#N)c2cc(Oc3ccc(NC(=O)[C@@H]4CCCN4)cc3)ccc21 |  |
| 2.1 | > 30 µM | 0.256 µM | 7.48 µM | > 100 µM | 53.8 µM | CN(C)CCn1cc(C#N)c2cc(Oc3ccc(NC(=O)[C@@H]4CCCN4)cc3)ccc21 |  |
| 3.2 | 16.4 µM | 0.177 µM | > 30 µM | 2.52 µM | 3.18 µM | CC(C)Cn1c(N)c(C#N)c2cc(Oc3ccc(NC(=O)CN)cc3)ccc21 | Activity [5]: Toxic |
| 1.9 | > 30 µM | 0.815 µM |  | 21.1 µM | 38.2 µM | Cn1c(N)c(C#N)c2cc(Oc3ccc(NC(=O)CN)cc3)ccc21 |  |
| > 4.3 | 8.71 µM | 0.027 µM |  | 0.374 µM | 1.93 µM | N#Cc1cn(-c2ccccc2)c2ccc(Oc3ccc(NC(=O)[C@@H]4CCCN4)cc3)cc12 | Activity [5]: Toxic |
| 1.9 | > 30 µM | 23.1 µM |  | 76.5 µM | 72.3 µM | CCn1cc(C#N)c2cc(Oc3ccc(N(C)C(=O)[C@@H]4CCCN4)cc3)ccc21 |  |
|  |  | > 100 µM |  |  |  | O=C(/C=C/c1cccnc1)c1ccncc1 |  |
| 2.7 | > 30 µM | 0.83 µM |  | 24.9 µM | 20.4 µM | CCn1cc(C#N)c2cc(Oc3ccc(NC(=O)CNC)cc3)ccc21 |  |
| 0.5 | > 30 µM | 0.343 µM | > 30 µM | 6.84 µM | 2.53 µM | CN(C)C(=O)Cn1c(N)c(C#N)c2cc(Oc3ccc(NC(=O)CN)cc3)ccc21 |  |
| 2.8 | > 30 µM | 0.048 µM | 0.633 µM | 0.429 µM | 3.47 µM | N#Cc1cn(CC2CCOCC2)c2ccc(Oc3ccc(NC(=O)[C@@H]4CCCN4)cc3)cc12 |  |
| 2.8 | > 30 µM | 0.011 µM | 0.281 µM | 0.159 µM | 1.13 µM | Cc1noc(C)c1Cn1cc(C#N)c2cc(Oc3ccc(NC(=O)[C@@H]4CCCN4)cc3)ccc21 |  |
| 2 | > 30 µM | 0.514 µM | > 30 µM | 9.18 µM | 25 µM | CCn1c(N)c(C#N)c2cc(Oc3ccc(NC(=O)CN)cc3)ccc21 |  |
| 2.8 | > 30 µM | 70.9 µM |  | > 100 µM | > 100 µM | CCn1cc(C#N)c2cc(Oc3ccc(NC(=O)[C@H]4CCCN4)cc3)ccc21 |  |
| 2.8 |  | > 100 µM |  | > 100 µM | 24 µM | CC(=O)Nc1ccc(Oc2ccc3[nH]c(N)c(C#N)c3c2)cc1 |  |
| 1.6 |  | 2.32 µM |  | 53.8 µM | > 100 µM | N#Cc1c(N)[nH]c2ccc(Oc3ccc(NC(=O)CN)cc3)cc12 |  |

From ChEMBL document CHEMBL3421585, “Structure-Based Design of Potent and Selective Inhibitors of the Metabolic Kinase PFKFB3” (J Med Chem, 2015)
